In ChEMBL document CHEMBL3877332, “Synthesis, Biological Evaluation, and Autophagy Mechanism of 12N-Substituted Sophoridinamines as Novel Anticancer Agents” (ACS Med Chem Lett, 2017):
Values belong to the compound of their own block, whether it stands above or below them. Activity calls are given as the source filed them. The rule behind the calls is not given here.

Legend:
[1] = Antiproliferative activity against human HMLE cells assessed as reduction in cell viability by MTT assay; assay type: functional, cell-based
[2] = Antiproliferative activity against human K562 cells assessed as reduction in cell viability by MTT assay; assay type: functional, cell-based
[3] = Antiproliferative activity against human HepG2 cells assessed as reduction in cell viability by MTT assay; assay type: functional, cell-based
[4] = Half life in Sprague-Dawley rat at 25 mg/kg, po measured up to 24 hrs; assay type: ADME, organism-based; settings: in vivo
Method in brief: (§1)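 Adult male Sprague-Dawley rats were given a single oral dose of 25 mg/kg. Nine blood samples (0.3 mL) were taken over 24 h. n = 3.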

[5] = MRT in Sprague-Dawley rat at 25 mg/kg, po measured up to 24 hrs; assay type: ADME, organism-based; settings: in vivo; method in brief: as §1
[6] = AUCt in Sprague-Dawley rat at 25 mg/kg, po measured up to 24 hrs; assay type: ADME, organism-based; design: time < 24 hr, dose 25 mg/kg, route oral; settings: in vivo; method in brief: as §1
[7] = AUC (0 to infinity) in Sprague-Dawley rat at 25 mg/kg, po measured up to 24 hrs; assay type: ADME, organism-based; design: dose 25 mg/kg, route oral, time infinity; settings: in vivo; method in brief: as §1
[8] = Cmax in Sprague-Dawley rat at 25 mg/kg, po measured up to 24 hrs; assay type: ADME, organism-based; design: dose 25 mg/kg, route oral; settings: in vivo; method in brief: as §1
[9] = Tmax in Sprague-Dawley rat at 25 mg/kg, po measured up to 24 hrs; assay type: ADME, organism-based; settings: in vivo; method in brief: as §1
[10] = system: HepG2; assay: Reduction in lysosomal acidification in human HepG2 cells at 50 uM after 6 hrs by DAPI/lyso tracker red-double staining based confocal microscopic analysis relative to control; assay type: functional, cell-based
Method in brief: (§2)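 HepG2 cells were incubated at 5 μM (test agent) or 50 μM (chloroquine) for 6 h, then stained with LysoTracker Red. Nuclei were stained with DAPI and cells imaged by confocal microscopy (×63). LysoTracker Red signal was quantified per cell against untreated control.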

[11] = Cytotoxicity against human HepG2 cells assessed as reduction in cell viability at 50 uM by MTT assay; assay type: functional
Method in brief: (§3)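 HepG2 cells were exposed to test agent at 5 μM or chloroquine at 50 μM for the indicated times. Viability was measured by MTT assay.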

[12] = Cytotoxicity against human HepG2 cells assessed as reduction in cell viability at 5 uM by MTT assay; assay type: functional; method in brief: as §3
[13] = system: HepG2; assay: Blockade of autophagic flux in human HepG2 cells assessed as increase in LC3-2 level at 5 uM after 8 hrs in presence of rapamycin by Western blot analysis; assay type: functional, cell-based
Method in brief: (§4)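 A549 and HepG2 cells were pretreated with chloroquine (10 μM) or rapamycin (200 nM) for 2 h. Compound was then added at 5 μM for 8 h. LC3 turnover (LC3-II) was detected by Western blot.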

[14] = system: A549; assay: Blockade of autophagic flux in human A549 cells assessed as increase in LC3-2 level at 5 uM after 8 hrs in presence of rapamycin by Western blot analysis; assay type: functional, cell-based; method in brief: as §4
[15] = system: HepG2; assay: Induction of autophagosome accumulation in human HepG2 cells transfected with EGFP-LC3 assessed as punctate dot formation at 5 uM after 6 hrs by fluorescent microscopic analysis relative to control; assay type: functional, cell-based
Method in brief: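 HepG2 cells were transfected with an EGFP-LC3 plasmid, then exposed 24 h later to 5 μM or left untreated for 6 h. Cells were imaged by fluorescence microscopy, and EGFP-LC3 puncta per cell were counted in at least 100 cells per group.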

[16] = system: HepG2; assay: Blockade of autophagic flux in human HepG2 cells assessed as increase in LC3-2 level at 5 uM after 8 hrs in presence of chloroquine by Western blot analysis; assay type: functional, cell-based; method in brief: as §4
[17] = system: HepG2; assay: Reduction in lysosomal acidification in human HepG2 cells at 5 uM after 6 hrs by DAPI/lyso tracker red-double staining based confocal microscopic analysis relative to control; assay type: functional, cell-based; method in brief: as §2
[18] = system: HepG2; assay: Blockade of autophagic flux in human HepG2 cells transfected with mCherry-EGFP-LC3 assessed as punctate dot formation at 5 uM after 6 hrs by DAPI staining-based confocal microscopic analysis; assay type: functional, cell-based
Method in brief: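 HepG2 cells were transfected with an mCherry-EGFP-LC3 tandem plasmid and treated at 5 μM for 6 h (CQ 50 μM alongside). Imaging was by confocal microscopy with DAPI-stained nuclei. GFP/mCherry double-positive and mCherry single-positive puncta per cell were counted in ≥100 cells per count. Data are the mean of three independent experiments ± SD.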

[19] = system: A549; assay: Induction of autophagosome accumulation in human A549 cells transfected with EGFP-LC3 assessed as punctate dot formation at 5 uM after 6 hrs by fluorescent microscopic analysis relative to control; assay type: functional, cell-based
[20] = system: A549; assay: Blockade of autophagic flux in human A549 cells assessed as increase in LC3-2 level at 5 uM after 8 hrs in presence of chloroquine by Western blot analysis; assay type: functional, cell-based; method in brief: as §4

SMILES: CC[C@@]1(O)C(=O)OCc2c1cc1n(c2=O)Cc2cc3c(CN(C)C)c(O)ccc3nc2-1 [TOPOTECAN]
IC50 [1]: 0.75 µM | IC50 [2]: 1.15 µM

SMILES: COc1cc(CNCCCC[C@@H]2[C@H]3CCCN4CCC[C@H](CN2C(=O)c2ccc(Cl)cc2)[C@@H]34)cc(OC)c1OC
IC50 [3]: > 20 µM

SMILES: O=C(c1ccc(Cl)cc1)N1C[C@H]2CCCN3CCC[C@@H]([C@H]23)[C@H]1CCCCO
IC50 [3]: > 50 µM

half-life [4]: 21.9 h | MRT [5]: 10.8 h | AUC(0-t) at 24 h [6]: 6.1 µM·h | AUC(0-inf) [7]: 11.7 µM·h | Cmax [8]: 2900 nM | Tmax [9]: 1.8 h
SMILES: Clc1ccc(CN2C[C@H]3CCCN4CCC[C@@H]([C@H]34)[C@H]2CCCCNCCc2cccc3c2OCO3)cc1
IC50 [1]: 0.68 µM | IC50 [2]: 1.09 µM | IC50 [3]: 2.6 µM

SMILES: O=S(=O)(c1ccc(Cl)cc1)N1C[C@H]2CCCN3CCC[C@@H]([C@H]23)[C@H]1CCCCNCc1cccc2c1OCO2
IC50 [3]: 3.8 µM

SMILES: O=S(=O)(c1ccc(Cl)cc1)N1C[C@H]2CCCN3CCC[C@@H]([C@H]23)[C@H]1CCCCNCCc1cccc2c1OCO2
IC50 [3]: 5.5 µM

SMILES: O=C(c1ccc(Cl)cc1)N1C[C@H]2CCCN3CCC[C@@H]([C@H]23)[C@H]1CCCCNCCc1cccc2c1OCO2
IC50 [3]: > 20 µM

SMILES: COC(=O)CCC[C@@H]1[C@H]2CCCN3CCC[C@H](CN1C(=O)N(CCCl)N=O)[C@@H]23
IC50 [3]: 38.3 µM

half-life [4]: 11.2 h | MRT [5]: 9.1 h | AUC(0-t) at 24 h [6]: 5.7 µM·h | AUC(0-inf) [7]: 6.8 µM·h | Cmax [8]: 2700 nM | Tmax [9]: 1.2 h
SMILES: Clc1ccc(CN2C[C@H]3CCCN4CCC[C@@H]([C@H]34)[C@H]2CCCCNCc2cccc3c2OCO3)cc1
IC50 [1]: 0.64 µM | IC50 [2]: 1.14 µM | IC50 [3]: 2.6 µM

SMILES: COC(=O)CCC[C@@H]1[C@H]2CCCN3CCC[C@H](CN1S(=O)(=O)c1ccc(Cl)cc1)[C@@H]23
IC50 [3]: 15.8 µM

SMILES: COC(=O)CCC[C@@H]1[C@H]2CCCN3CCC[C@H](CN1C(=O)C(C)(C)C)[C@@H]23
IC50 [3]: > 50 µM

SMILES: CCN(CC)CCCC(C)Nc1ccnc2cc(Cl)ccc12 (configuration not stated) [CHLOROQUINE]
Activity [10]: Active | Activity [11]: 50%

SMILES: COC(=O)CCC[C@@H]1[C@H]2CCCN3CCC[C@H](CN1C(=O)c1ccc(Cl)cc1)[C@@H]23
IC50 [3]: > 50 µM

SMILES: OCCCC[C@@H]1[C@H]2CCCN3CCC[C@H](CN1Cc1ccc(Cl)cc1)[C@@H]23
IC50 [3]: 9.3 µM

SMILES: CC(C)(C)C(=O)N1C[C@H]2CCCN3CCC[C@@H]([C@H]23)[C@H]1CCCCO
IC50 [3]: > 50 µM

SMILES: COC(=O)CCC[C@@H]1[C@H]2CCCN3CCC[C@H](CN1C(=O)NCCCl)[C@@H]23
IC50 [3]: > 50 µM

SMILES: COc1cc(NCCCC[C@@H]2[C@H]3CCCN4CCC[C@H](CN2S(=O)(=O)c2ccc(Cl)cc2)[C@@H]34)cc(OC)c1OC
IC50 [3]: 7.9 µM

half-life [4]: 13 h | MRT [5]: 11.6 h | AUC(0-t) at 24 h [6]: 10.8 µM·h | AUC(0-inf) [7]: 13.3 µM·h | Cmax [8]: 4900 nM | Tmax [9]: 1.6 h
SMILES: COc1cc(CNCCCC[C@@H]2[C@H]3CCCN4CCC[C@H](CN2Cc2ccc(Cl)cc2)[C@@H]34)cc(OC)c1OC
Activity [12]: 50% | Activity [13]: Active | IC50 [1]: 0.55 µM | Activity [14]: Active | Activity [15]: Active | IC50 [2]: 1.03 µM | Activity [16]: Active | Activity [17]: Active | Activity [18]: Active | Activity [19]: Active | Activity [20]: Active | IC50 [3]: 1.7 µM

SMILES: COc1cc(NCCCC[C@@H]2[C@H]3CCCN4CCC[C@H](CN2Cc2ccc(Cl)cc2)[C@@H]34)cc(OC)c1OC
IC50 [3]: 6.4 µM

SMILES: Clc1ccc(CN2C[C@H]3CCCN4CCC[C@@H]([C@H]34)[C@H]2CCCCNc2cccc3c2OCO3)cc1
IC50 [3]: 10.6 µM

SMILES: O=C(c1ccc(Cl)cc1)N1C[C@H]2CCCN3CCC[C@@H]([C@H]23)[C@H]1CCCCNCc1cccc2c1OCO2
IC50 [3]: 16.5 µM

SMILES: O=S(=O)(c1ccc(Cl)cc1)N1C[C@H]2CCCN3CCC[C@@H]([C@H]23)[C@H]1CCCCO
IC50 [3]: 28.8 µM
